In ChEMBL document CHEMBL1140086, “Targeting the ribose and phosphate binding site of p38 mitogen-activated protein (MAP) kinase: synthesis and biological testing of 2-alkylsulfanyl-, 4(5)-aryl-, 5(4)-heteroaryl-substituted imidazoles” (J Med Chem, 2008):

Columns and labels:
[1] = target: Mitogen-activated protein kinase 14 (Homo sapiens, UniProt Q16539); assay: Inhibition of p38alpha
Blood = assay: Inhibition of LPS-stimulated TNFalpha release in human whole blood by ELISA; assay type: functional, tissue-based
Procedure, shortened: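 Fresh human whole blood diluted with FBS; compound dilutions added, 15 min preincubation (5% CO2), then LPS stimulation; basal wells received DPBS-gentamicin. […] Tests in duplicate except where otherwise stated.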

Chain of Mitogen-activated protein kinase 14 (Q16539 whole entry): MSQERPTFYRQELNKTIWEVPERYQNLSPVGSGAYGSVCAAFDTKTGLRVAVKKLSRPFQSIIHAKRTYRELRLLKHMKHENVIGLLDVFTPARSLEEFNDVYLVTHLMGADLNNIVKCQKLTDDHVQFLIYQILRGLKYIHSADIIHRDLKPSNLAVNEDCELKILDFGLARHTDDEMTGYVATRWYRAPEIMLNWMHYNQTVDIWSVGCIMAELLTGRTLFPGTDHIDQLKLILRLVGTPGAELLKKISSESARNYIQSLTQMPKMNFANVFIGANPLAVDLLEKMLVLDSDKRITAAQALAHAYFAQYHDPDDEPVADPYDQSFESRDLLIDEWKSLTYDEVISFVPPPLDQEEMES

Row | SMILES | IC50 [1] [nM] | IC50 (Blood) [nM]
1 | OCCSc1nc(-c2ccc(F)cc2)c(-c2ccncc2)[nH]1 | 184 | 4210
2 | OCCCSc1nc(-c2ccc(F)cc2)c(-c2ccncc2)[nH]1 | 215 | 6690
3 | CC(C)C(C)Nc1cc(-c2[nH]c(SCC(O)CO)nc2-c2ccc(F)cc2)ccn1 (stereo not given) | 15 | 183
4 | CC(Nc1cc(-c2[nH]c(SCC(O)CO)nc2-c2ccc(F)cc2)ccn1)c1ccccc1 (stereo not given) | 41 | 936
5 | OCC(O)CSc1nc(-c2ccc(F)cc2)c(-c2ccnc(NCc3ccccc3)c2)[nH]1 (stereo not given) | – | 2670
6 | Cn1c(SCC(O)CO)nc(-c2ccc(F)cc2)c1-c1ccncc1 (stereo not given) | 1220 | –
7 | CSc1nc(-c2ccc(F)cc2)c(-c2ccnc(NC3CCOCC3)c2)[nH]1 | – | 201
8 | COC(=O)CSc1nc(-c2ccc(F)cc2)c(-c2ccnc(NC(C)c3ccccc3)c2)[nH]1 (stereo not given) | 36 | 45500
9 | COC(=O)CSc1nc(-c2ccc(F)cc2)c(-c2ccnc(NC(C)C(C)C)c2)[nH]1 (stereo not given) | 19 | 8940
10 | CCOP(=O)(CSc1nc(-c2ccc(F)cc2)c(-c2ccnc(NC(C)c3ccccc3)c2)[nH]1)OCC (stereo not given) | – | 19400
11 | COC(=O)CSc1nc(-c2ccc(F)cc2)c(-c2ccncc2)[nH]1 | 158 | 31900
12 | OCC(O)CSc1nc(-c2ccc(F)cc2)c(-c2ccncc2)[nH]1 (stereo not given) | 392 | 3380
13 | COC(=O)CCCSc1nc(-c2ccc(F)cc2)c(-c2ccncc2)[nH]1 | 487 | 31900
14 | CC(C)Nc1cc(-c2[nH]c(SC[C@H](O)CO)nc2-c2ccc(F)cc2)ccn1 | 6 | 180
15 | CCNc1cc(-c2[nH]c(SCC(O)CO)nc2-c2ccc(F)cc2)ccn1 (stereo not given) | 27 | 777
16 | CNc1cc(-c2[nH]c(SCC(O)CO)nc2-c2ccc(F)cc2)ccn1 (stereo not given) | 102 | 5720
17 | CCOC(=O)C(Sc1nc(-c2ccc(F)cc2)c(-c2ccncc2)[nH]1)C(=O)OCC | 2240 | 25400
18 | CC(C)Nc1cc(-c2[nH]c(SCCO)nc2-c2ccc(F)cc2)ccn1 | – | 129
19 | COC(=O)CSc1nc(-c2ccc(F)cc2)c(-c2ccnc(NC(C)C)c2)[nH]1 | 4 | 12800
20 | CC(Nc1cc(-c2[nH]c(SCC(=O)O)nc2-c2ccc(F)cc2)ccn1)c1ccccc1 (stereo not given) | 37 | 65700

Results, then the compound that gave them:

Row | IC50 [1] [nM] | IC50 (Blood) [nM] | SMILES
21 | 3 | 126 | CC(C)Nc1cc(-c2[nH]c(SCC(O)CO)nc2-c2ccc(F)cc2)ccn1 (stereo not given)
22 | 3 | 131 | OCC(O)CSc1nc(-c2ccc(F)cc2)c(-c2ccnc(NC3CCOCC3)c2)[nH]1 (stereo not given)
23 | 18 | 167 | CC(C)C(C)Nc1cc(-c2[nH]c(SC[C@H](O)CO)nc2-c2ccc(F)cc2)ccn1 (stereo not given in full)
24 | 3 | 123 | CC(C)Nc1cc(-c2[nH]c(SC[C@@H](O)CO)nc2-c2ccc(F)cc2)ccn1
25 | 12 | 145 | CC(C)C(C)Nc1cc(-c2[nH]c(SCCCO)nc2-c2ccc(F)cc2)ccn1 (stereo not given)
26 | 10 | 139 | CC(C)C(C)Nc1cc(-c2[nH]c(SC[C@@H](O)CO)nc2-c2ccc(F)cc2)ccn1 (stereo not given in full)
27 | – | 168 | CC(C)CNc1cc(-c2[nH]c(SCC(O)CO)nc2-c2ccc(F)cc2)ccn1 (stereo not given)
28 | – | 157 | OCCSc1nc(-c2ccc(F)cc2)c(-c2ccnc(N[C@H]3CC[C@H](O)CC3)c2)[nH]1
29 | 2 | 80 | OCCSc1nc(-c2ccc(F)cc2)c(-c2ccnc(NC3CCOCC3)c2)[nH]1
30 | 5 | 156 | CCC(C)Nc1cc(-c2[nH]c(SCC(O)CO)nc2-c2ccc(F)cc2)ccn1 (stereo not given)
31 | 11 | 37 | CC(C)C(C)Nc1cc(-c2[nH]c(SCCO)nc2-c2ccc(F)cc2)ccn1 (stereo not given)
